Columns and labels:
[1] = molecular target: T1, Serine/threonine-protein kinase mTOR (Homo sapiens, UniProt P42345); assay: Binding affinity to wild-type human partial length mTOR (L1382 to W2549 residues) expressed in mammalian expression system by kinome scan assay
In short: (§1)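 DNA-tagged kinases competed against immobilized ligand with an 11-point 3-fold serial dilution starting from 30 μM. Kinase bound measured by qPCR of the DNA tags. Kd from standard dose–response curves with the Hill equation (Hill slope −1); mean of duplicate experiments.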

[2] = molecular target: Phosphatidylinositol 4,5-bisphosphate 3-kinase catalytic subunit alpha isoform (Homo sapiens, UniProt P42336); assay: Binding affinity to human wild-type partial length PI3Kalpha (R108 to N1068 residues) expressed in mammalian expression system by kinome scan assay; in short: as §1
Sequence of Phosphatidylinositol 4,5-bisphosphate 3-kinase catalytic subunit alpha isoform (P42336 whole entry, the tested form may be a part, canonical isoform): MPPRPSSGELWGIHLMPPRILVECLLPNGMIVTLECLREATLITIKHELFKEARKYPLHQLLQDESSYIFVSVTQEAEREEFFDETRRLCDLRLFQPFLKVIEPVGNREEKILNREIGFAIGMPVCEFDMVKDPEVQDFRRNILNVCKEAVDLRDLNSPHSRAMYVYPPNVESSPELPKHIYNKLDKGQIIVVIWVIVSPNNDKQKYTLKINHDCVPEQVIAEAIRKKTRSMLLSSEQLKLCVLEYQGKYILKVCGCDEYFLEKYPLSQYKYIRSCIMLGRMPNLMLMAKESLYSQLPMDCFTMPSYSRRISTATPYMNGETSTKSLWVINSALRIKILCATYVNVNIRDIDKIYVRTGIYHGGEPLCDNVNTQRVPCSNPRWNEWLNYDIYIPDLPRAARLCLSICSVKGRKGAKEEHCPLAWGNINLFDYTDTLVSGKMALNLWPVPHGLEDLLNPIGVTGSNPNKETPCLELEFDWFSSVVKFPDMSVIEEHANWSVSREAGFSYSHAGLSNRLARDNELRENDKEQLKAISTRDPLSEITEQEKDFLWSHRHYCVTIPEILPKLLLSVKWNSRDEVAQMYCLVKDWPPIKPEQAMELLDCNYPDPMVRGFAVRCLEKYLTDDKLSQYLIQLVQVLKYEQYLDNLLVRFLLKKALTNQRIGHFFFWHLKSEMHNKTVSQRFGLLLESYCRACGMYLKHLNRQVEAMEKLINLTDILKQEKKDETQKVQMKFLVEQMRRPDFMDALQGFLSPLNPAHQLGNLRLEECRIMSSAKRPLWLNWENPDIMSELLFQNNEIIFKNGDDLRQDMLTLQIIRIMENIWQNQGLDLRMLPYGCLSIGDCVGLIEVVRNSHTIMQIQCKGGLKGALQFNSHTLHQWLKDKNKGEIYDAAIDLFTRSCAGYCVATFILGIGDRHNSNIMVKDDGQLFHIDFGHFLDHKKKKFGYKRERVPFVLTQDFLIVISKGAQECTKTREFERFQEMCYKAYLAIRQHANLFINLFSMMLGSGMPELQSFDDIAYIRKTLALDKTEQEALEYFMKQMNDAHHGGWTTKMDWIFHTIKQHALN

[3] = molecular target: Phosphatidylinositol 4,5-bisphosphate 3-kinase catalytic subunit beta isoform (Homo sapiens, UniProt P42338); assay: Binding affinity to human wild-type partial length PI3Kbeta (P118 to S1070 residues) expressed in mammalian expression system by kinome scan assay; in short: as §1
Sequence of Phosphatidylinositol 4,5-bisphosphate 3-kinase catalytic subunit beta isoform (P42338 whole entry, the tested form may be a part, canonical isoform): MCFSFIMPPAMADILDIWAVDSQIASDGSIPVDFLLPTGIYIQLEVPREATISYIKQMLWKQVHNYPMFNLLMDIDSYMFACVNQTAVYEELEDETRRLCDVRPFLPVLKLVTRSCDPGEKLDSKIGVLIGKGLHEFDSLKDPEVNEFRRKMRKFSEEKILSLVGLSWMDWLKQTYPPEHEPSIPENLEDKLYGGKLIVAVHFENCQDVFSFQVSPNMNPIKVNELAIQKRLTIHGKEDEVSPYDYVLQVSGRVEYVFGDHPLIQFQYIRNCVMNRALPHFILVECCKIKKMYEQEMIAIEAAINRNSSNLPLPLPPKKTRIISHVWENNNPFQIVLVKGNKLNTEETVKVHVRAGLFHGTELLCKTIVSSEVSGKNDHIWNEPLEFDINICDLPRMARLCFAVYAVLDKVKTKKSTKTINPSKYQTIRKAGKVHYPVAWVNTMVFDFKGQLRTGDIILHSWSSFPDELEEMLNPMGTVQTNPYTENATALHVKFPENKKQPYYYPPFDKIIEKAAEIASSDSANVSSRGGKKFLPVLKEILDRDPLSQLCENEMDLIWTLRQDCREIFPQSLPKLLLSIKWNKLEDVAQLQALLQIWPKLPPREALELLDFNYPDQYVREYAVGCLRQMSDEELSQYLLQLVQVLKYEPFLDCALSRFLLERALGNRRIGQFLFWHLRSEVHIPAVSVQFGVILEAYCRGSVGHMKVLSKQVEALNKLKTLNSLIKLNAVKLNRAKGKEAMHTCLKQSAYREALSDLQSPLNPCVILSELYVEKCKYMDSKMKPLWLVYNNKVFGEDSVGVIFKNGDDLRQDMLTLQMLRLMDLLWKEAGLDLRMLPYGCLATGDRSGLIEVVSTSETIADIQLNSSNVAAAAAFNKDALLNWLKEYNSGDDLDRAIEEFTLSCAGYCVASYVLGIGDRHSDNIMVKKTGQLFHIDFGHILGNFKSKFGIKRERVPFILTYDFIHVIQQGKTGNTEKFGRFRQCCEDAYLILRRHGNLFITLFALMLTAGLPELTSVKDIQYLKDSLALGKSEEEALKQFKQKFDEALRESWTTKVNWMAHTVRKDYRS

Homo sapiens [4] = species on record: Homo sapiens; assay: Selectivity ratio of Kd for binding affinity to human wild-type partial length PI3Kalpha (R108 to N1068 residues) expressed in mammalian expression system to Kd for binding affinity to wild-type human partial length mTOR (L1382 to W2549 residues) expressed in mammalian expression system
In short: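 Ratio of Kd values from the DNA-tagged kinase competition binding assay (qPCR read-out, 11-point 3-fold dilution from 30 μM, Hill fit with slope −1, duplicates): PI3Kα Kd divided by mTOR Kd.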

[5] = molecular target: T1, Serine/threonine-protein kinase mTOR; assay: Inhibition of alexa fluor 647-labeled kinase tracer 314 binding to recombinant human N-terminal GST-fused mTOR (1360 to 2549 residues) expressed in baculovirus expression system by TR-FRET assay
In short: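 LanthaScreen TR-FRET tracer displacement. GST-fused truncated mTOR (aa 1360–2549) detected with Eu-anti-GST antibody (2 nM). […] Buffer: 50 mM HEPES, 5 mM MgCl2, 1 mM EGTA, 0.01% Pluronic F-127. Ki derived from displacement.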

CYP1A1 = molecular target: T2, CYP1A1 (Homo sapiens, UniProt P04798); assay: Substrate activity at recombinant human CYP1A1 expressed in baculovirus infected insect cells assessed as parent compound remaining at 1 uM incubated for 60 mins in absence of NADP+-regenerating system by LC-MS analysis; assay type: ADME; conditions: read-out: Stability
T2 sequence (P04798 whole entry): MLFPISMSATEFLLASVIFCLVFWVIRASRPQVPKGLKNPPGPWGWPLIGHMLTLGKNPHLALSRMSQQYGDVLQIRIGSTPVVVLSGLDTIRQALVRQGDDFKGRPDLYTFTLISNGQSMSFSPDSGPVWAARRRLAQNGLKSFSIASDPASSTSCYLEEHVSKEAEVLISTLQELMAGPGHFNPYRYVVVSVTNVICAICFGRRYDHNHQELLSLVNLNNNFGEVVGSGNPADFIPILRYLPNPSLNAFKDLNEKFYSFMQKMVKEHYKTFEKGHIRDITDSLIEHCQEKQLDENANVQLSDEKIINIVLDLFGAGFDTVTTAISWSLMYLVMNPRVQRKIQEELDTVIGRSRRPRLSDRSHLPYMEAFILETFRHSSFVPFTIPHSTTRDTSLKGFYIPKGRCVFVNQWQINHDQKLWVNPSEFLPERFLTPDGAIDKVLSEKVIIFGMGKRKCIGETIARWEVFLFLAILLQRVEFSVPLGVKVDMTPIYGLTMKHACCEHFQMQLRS
In short: (§2)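 Baculovirus/insect-cell Supersomes, each expressing a single human CYP, at 25 pmol/mL. Compound at 1 μM (0.25% DMSO), 37 °C, 60 min. Reactions run with a NADP+-regenerating cofactor mix or, as negative control, without cofactors and glucose-6-phosphate dehydrogenase. Stopped with ACN containing internal standard. Duplicates; % remaining from absolute amounts.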

Homo sapiens [6] = species on record: Homo sapiens; assay: Selectivity ratio of Ki for inhibition of alexa fluor 647-labeled kinase tracer 314 binding to recombinant human full-length N-terminal His6-tagged p110alpha/p85alpha expressed in baculovirus expression system to Ki for inhibition of alexa fluor 647-labeled kinase tracer 314 binding to recombinant human N-terminal GST-fused mTOR (1360 to 2549 residues) expressed in baculovirus expression system
In short: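 Ratio of Ki values from the TR-FRET tracer 314 displacement assays. p110α: His6-tagged enzyme, biotin anti-His antibody and Eu-streptavidin (2 nM each), tracer at 20 nM, buffer 50 mM HEPES pH 7.5, 10 mM MgCl2, 1 mM EGTA, 0.01% Brij-35. mTOR: GST-mTOR 1360–2549, Eu-anti-GST, tracer 10 nM, HEPES/5 mM MgCl2/EGTA/Pluronic buffer.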

[7] = molecular target: Phosphatidylinositol 3-kinase catalytic subunit type 3 (Homo sapiens, UniProt Q8NEB9); assay: Binding affinity to human wild-type partial length VPS34 (S282 to H879 residues) expressed in mammalian expression system by kinome scan assay; in short: as §1
Sequence of Phosphatidylinositol 3-kinase catalytic subunit type 3 (Q8NEB9 whole entry, the tested form may be a part): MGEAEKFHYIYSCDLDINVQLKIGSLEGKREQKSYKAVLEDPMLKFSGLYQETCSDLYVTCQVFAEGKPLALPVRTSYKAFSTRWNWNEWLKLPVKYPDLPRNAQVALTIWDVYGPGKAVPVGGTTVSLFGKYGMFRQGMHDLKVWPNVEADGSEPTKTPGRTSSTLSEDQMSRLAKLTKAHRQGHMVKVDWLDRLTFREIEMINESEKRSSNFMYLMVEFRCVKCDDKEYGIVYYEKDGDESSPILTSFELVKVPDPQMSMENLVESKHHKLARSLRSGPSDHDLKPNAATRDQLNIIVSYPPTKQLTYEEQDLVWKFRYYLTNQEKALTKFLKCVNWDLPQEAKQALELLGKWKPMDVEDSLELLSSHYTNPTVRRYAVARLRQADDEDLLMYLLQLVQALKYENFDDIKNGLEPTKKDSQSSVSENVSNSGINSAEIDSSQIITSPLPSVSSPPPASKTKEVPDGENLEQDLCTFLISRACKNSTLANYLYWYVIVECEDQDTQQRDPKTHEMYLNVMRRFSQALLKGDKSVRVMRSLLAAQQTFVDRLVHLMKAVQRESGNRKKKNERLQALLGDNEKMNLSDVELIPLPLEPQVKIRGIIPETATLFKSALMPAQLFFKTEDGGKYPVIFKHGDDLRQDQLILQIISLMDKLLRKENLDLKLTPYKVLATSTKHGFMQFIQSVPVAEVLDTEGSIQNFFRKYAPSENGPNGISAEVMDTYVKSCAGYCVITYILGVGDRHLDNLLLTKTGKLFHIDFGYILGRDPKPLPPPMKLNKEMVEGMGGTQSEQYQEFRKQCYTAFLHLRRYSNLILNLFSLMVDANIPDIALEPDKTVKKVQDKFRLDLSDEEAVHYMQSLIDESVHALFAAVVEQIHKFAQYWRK

[8] = molecular target: Phosphatidylinositol 4-kinase beta (Homo sapiens, UniProt Q9UBF8); assay: Binding affinity to wild-type human full-length PI4Kbeta (M1 to M828 residues) expressed in mammalian expression system by kinome scan assay
Sequence of Phosphatidylinositol 4-kinase beta (Q9UBF8 whole entry, the tested form may be a part): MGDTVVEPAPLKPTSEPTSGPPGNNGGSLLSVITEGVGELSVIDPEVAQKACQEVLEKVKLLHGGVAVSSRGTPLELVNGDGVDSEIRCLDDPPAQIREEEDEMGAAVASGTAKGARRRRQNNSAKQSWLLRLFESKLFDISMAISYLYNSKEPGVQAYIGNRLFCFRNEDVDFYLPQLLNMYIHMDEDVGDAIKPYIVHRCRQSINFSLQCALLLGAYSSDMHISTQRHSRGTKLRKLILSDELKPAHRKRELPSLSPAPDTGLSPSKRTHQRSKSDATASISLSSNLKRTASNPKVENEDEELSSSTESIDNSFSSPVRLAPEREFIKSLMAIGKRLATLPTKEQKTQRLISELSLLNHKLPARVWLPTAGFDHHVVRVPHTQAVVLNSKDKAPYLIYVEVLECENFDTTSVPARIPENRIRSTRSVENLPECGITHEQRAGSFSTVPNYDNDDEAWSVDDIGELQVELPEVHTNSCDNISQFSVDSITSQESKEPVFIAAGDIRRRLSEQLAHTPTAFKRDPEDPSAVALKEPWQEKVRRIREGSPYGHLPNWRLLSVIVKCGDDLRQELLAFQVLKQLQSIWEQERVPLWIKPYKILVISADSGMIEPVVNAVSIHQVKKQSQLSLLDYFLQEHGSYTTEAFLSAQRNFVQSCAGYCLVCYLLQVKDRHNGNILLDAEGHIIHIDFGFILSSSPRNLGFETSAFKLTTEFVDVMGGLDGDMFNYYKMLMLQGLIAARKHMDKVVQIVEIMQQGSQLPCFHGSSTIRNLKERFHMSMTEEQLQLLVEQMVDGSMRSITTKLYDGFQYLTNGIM
In short: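 Competition binding: compound competes with an immobilized ligand for a DNA-tagged kinase. The 11-point, 3-fold serial dilution starts at 30 μM. Bound kinase is quantified by qPCR of the DNA tag. Kd is fitted to a standard dose–response curve using the Hill equation with slope fixed at −1, and reported as the mean of duplicate experiments.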

CYP1A2 = molecular target: T3, CYP1A2 (Homo sapiens, UniProt P05177); assay: Substrate activity at recombinant human CYP1A2 expressed in baculovirus infected insect cells assessed as parent compound remaining at 1 uM incubated for 60 mins in absence of NADP+-regenerating system by LC-MS analysis; assay type: ADME; conditions: read-out: Stability; in short: as §2
T3 sequence (P05177 whole entry): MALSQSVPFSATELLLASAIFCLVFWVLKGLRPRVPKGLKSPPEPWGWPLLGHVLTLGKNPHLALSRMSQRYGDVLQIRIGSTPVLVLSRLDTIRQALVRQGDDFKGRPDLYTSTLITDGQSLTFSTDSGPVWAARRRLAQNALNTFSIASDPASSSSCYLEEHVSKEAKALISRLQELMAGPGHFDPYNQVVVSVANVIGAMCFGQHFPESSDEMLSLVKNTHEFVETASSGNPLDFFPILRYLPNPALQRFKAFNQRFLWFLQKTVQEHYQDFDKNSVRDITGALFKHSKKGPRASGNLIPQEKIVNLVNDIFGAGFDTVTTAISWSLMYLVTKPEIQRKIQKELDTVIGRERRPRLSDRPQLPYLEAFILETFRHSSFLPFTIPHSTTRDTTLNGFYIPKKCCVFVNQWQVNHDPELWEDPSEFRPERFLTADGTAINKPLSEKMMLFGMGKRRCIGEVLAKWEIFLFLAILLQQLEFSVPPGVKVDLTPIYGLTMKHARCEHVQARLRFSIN

mTORC1 = mTORC1 (Homo sapiens, UniProt P42345); assay: Inhibition of mTORC1 in human A2058 cells assessed as reduction in ribosomal protein S6 phosphorylation at Ser235/236 residues incubated for 1 hr by Western blot analysis; assay type: cell-based
In short: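 In-cell Western assay. A2058 cells (2 × 10^4/well) grown 24 h at 37 °C, 5% CO2, then exposed 1 h to inhibitor or DMSO. Cells fixed in 4% PFA, blocked, and stained for the phospho-protein with α-tubulin as internal standard; infrared fluorescence read-out. Signals normalized to tubulin and to DMSO controls to derive IC50.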

SMILES: C[C@@H]1COCCN1c1nc(-c2cnc(N)nc2)nc2c1C[C@@H]1COCCN21
- Kd [1]: 0.014 µM
- Kd [2]: 0.12 µM
- Kd [3]: 1.4 µM
- Selectivity ratio (Homo sapiens [4]): 8.6
- Ki [5]: 0.0025 µM
- remaining at 1 h, 1 µM (CYP1A1): 93%
- Ratio Ki (Homo sapiens [6]): 214
- Kd [7]: 0.98 µM
- Kd [8]: > 30 µM
- remaining at 1 h, 1 µM (CYP1A2): 91%
- IC50 (mTORC1): 0.055 µM

SMILES: C[C@@H]1COCCN1c1nc(-c2ccc(N)nc2)nc2c1C[C@@H]1COCCN21
- Kd [1]: 0.034 µM
- Kd [2]: 0.61 µM
- Kd [3]: 4.1 µM
- Selectivity ratio (Homo sapiens [4]): 17.9
- Ki [5]: 0.013 µM
- remaining at 1 h, 1 µM (CYP1A1): 109%
- Ratio Ki (Homo sapiens [6]): 165
- Kd [7]: 2.1 µM
- Kd [8]: > 30 µM
- remaining at 1 h, 1 µM (CYP1A2): 94%
- IC50 (mTORC1): 0.061 µM

SMILES: C[C@@H]1COCCN1c1nc(-c2cnc(N)cn2)nc2c1C[C@@H]1COCCN21
- Kd [1]: 0.0035 µM
- Kd [2]: 1.6 µM
- Kd [3]: 7.5 µM
- Selectivity ratio (Homo sapiens [4]): 457
- Ki [5]: 0.008 µM
- remaining at 1 h, 1 µM (CYP1A1): 96%
- Ratio Ki (Homo sapiens [6]): 212
- Kd [7]: 3.2 µM
- Kd [8]: > 30 µM
- remaining at 1 h, 1 µM (CYP1A2): 91%
- IC50 (mTORC1): 0.06 µM

Reference: ChEMBL document CHEMBL4321805, “A Conformational Restriction Strategy for the Identification of a Highly Selective Pyrimido-pyrrolo-oxazine mTOR Inhibitor” (J Med Chem, 2019)
